Data on 23 compounds can be found in ChEMBL document CHEMBL1155110, “Ribose-modified purine nucleosides as ribonucleotide reductase inhibitors. Synthesis, antitumor activity, and molecular modeling of N6-substituted 3'-C-methyladenosine derivatives” (J Med Chem, 2008).

In assay [1] the test system is HT-29. The assay can be described thus: Antitumor activity against human HT29 cells after 48 hrs by MTS assay. The following applies: HT-29, 48 h. In kind it is functional. The method in brief:
(§1)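 Cells grown in RPMI 1640 (K562) or MEM with Earle's salts (HT-29, CaCo-2, MCF-7) plus 10% FBS, 37 °C, 5% CO2; adherent lines trypsinized to single-cell suspension. Log-phase cells plated at about 5000 cells/mL, acclimatized 24 h, then exposed to serial dilutions in triplicate, up to 250 µM, for 48 h. MTS/PMS added 3 h; absorbance 490 nm; GI50 from growth inhibition.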
A general note: Tetrazolium assays rely on reduction of a dye to a coloured formazan, in cell work by metabolically active cells.

Assay [2] relates to K562. Put plainly: Antitumor activity against human K562 cells after 48 hrs by MTS assay. The following applies: K562, 48 h. It is filed as functional. The method in brief:
as §1

Assay [3] relates to Caco-2. Put plainly: Antitumor activity against human CaCo2 cells after 48 hrs by MTS assay. It is filed as functional. The following applies: Caco-2, 48 h. The method in brief: as §1
In assay [4] the test system is MCF7. The assay can be described thus: Antitumor activity against human MCF7 cells after 48 hrs by MTS assay. It is filed as functional. To be noted: MCF7, 48 h. The method in brief:
as §1

Assay [5] concerns HL-60. The assay can be described thus: Decrease in intracellular dATP pool in human HL60 cells at 40 nM relative to control. On the set-up: scale not given: the % may be the effect or the level left.
Assay [6] deals with HL-60. Put plainly: Decrease in intracellular dCTP pool in human HL60 cells at 40 nM relative to control. It is filed as functional. On the set-up: scale not given: the % may be the effect or the level left.
The target in assay [7] is T1, Adenosine receptor A3 (Homo sapiens, UniProt P0DMS8).
T1 sequence (P0DMS8 whole entry): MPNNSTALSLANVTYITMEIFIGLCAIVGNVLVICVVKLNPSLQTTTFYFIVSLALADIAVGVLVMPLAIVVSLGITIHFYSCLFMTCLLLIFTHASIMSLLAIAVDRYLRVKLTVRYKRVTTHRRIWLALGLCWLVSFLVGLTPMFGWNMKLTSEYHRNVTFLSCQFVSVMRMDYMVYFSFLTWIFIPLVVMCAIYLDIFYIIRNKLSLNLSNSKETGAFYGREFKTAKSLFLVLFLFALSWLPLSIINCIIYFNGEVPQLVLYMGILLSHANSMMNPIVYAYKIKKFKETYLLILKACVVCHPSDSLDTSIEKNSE
The assay can be described thus: Inhibition of human adenosine A3 receptor.

For assay [8], the system named is K562. Put plainly: Growth inhibition of 0.1 uM 1,4-dihydro-2-methyl-6-phenyl-4-(phenylethyl)-3,5-pyridine-dicarboxylic acid 3-ethyl-5-[(3-nitrophenyl) methyl] ester pretreated human K562 cells after 48 hrs by MTS assay. It is filed as functional.
For assay [9], the system named is K562. The assay can be described thus: Growth inhibition of 1 uM 1,4-dihydro-2-methyl-6-phenyl-4-(phenylethyl)-3,5-pyridine-dicarboxylic acid 3-ethyl-5-[(3-nitrophenyl) methyl] ester pretreated human K562 cells after 48 hrs by MTS assay. It is filed as functional.
For assay [10], the system named is K562. Put plainly: Growth inhibition of 1 uM 1,4-dihydro-2-methyl-6-phenyl-4-(phenylethyl)-3,5-pyridine-dicarboxylic acid 3-ethyl-5-[(3-nitrophenyl) methyl] ester pretreated human K562 cells after 72 hrs by MTS assay. It is filed as functional.
The test system of assay [11] is K562. The assay can be described thus: Growth inhibition of 0.1 uM 1,4-dihydro-2-methyl-6-phenyl-4-(phenylethyl)-3,5-pyridine-dicarboxylic acid 3-ethyl-5-[(3-nitrophenyl) methyl] ester pretreated human K562 cells after 72 hrs by MTS assay. It is filed as functional.
In assay [12] the test system is HL-60. The assay can be described thus: Decrease in intracellular dATP pool in human HL60 cells at 10 uM after 24 hrs relative to control. In kind it is functional. On the set-up: scale not given: the % may be the effect or the level left. Summed up:
(§2)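 HL-60 cells in log phase (0.5 × 10^6 per ml) incubated 24 h with drug at 2.5, 5 or 10 µM. dNTPs extracted from 5 × 10^7 cells by trichloroacetic acid lysis, Freon/tri-n-octylamine neutralization, periodate oxidation with methylamine (37 °C, 30 min). Quantified by SAX HPLC in ammonium phosphate pH 3.4 with 2% acetonitrile, UV 280/260 nm; expressed versus untreated control.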

Assay [13] deals with HL-60. Put plainly: Decrease in intracellular dATP pool in human HL60 cells at 2.5 uM after 24 hrs relative to control. On the set-up: scale not given: the % may be the effect or the level left. It is filed as functional. The method in brief:
as §2

Assay [14] concerns HL-60. Put plainly: Decrease in intracellular dATP pool in human HL60 cells at 5 uM after 24 hrs relative to control. In kind it is functional. On the set-up: scale not given: the % may be the effect or the level left. Summed up: as §2

Structures are written as SMILES. Bounds are passed on as bounds.

The GI50 is the concentration giving 50% growth inhibition. As for `C[C@@]1(O)[C@H](O)[C@@H](CO)O[C@H]1n1cnc2c(N)ncnc21`, the GI50 in assay [1] was greater than 100 µM; in assay [2], 16 µM; in assay [3], greater than 100 µM; in assay [4], greater than 100 µM.
Take `OC[C@H]1O[C@@H](n2cnc3c(N[C@@H]4C[C@@H]5CC[C@@H]4C5)ncnc32)[C@H](O)[C@@H]1O` (racemic): the 50% growth inhibitory concentration (GI50) in assay [1] is greater than 250 µM; in assay [2], 116 µM; in [3], greater than 250 µM; in [4], greater than 250 µM.
Regarding `OC[C@H]1O[C@@H](n2cnc3c(Nc4ccccc4)ncnc32)[C@H](O)[C@@H]1O` [N6-PHENYLADENOSINE], the GI50 in assay [1], in [2], in assay [3] and in [4] was greater than 250 µM throughout.
For the compound `Nc1ccn([C@@H]2O[C@H](CO)[C@@H](O)C2(F)F)c(=O)n1` [GEMCITABINE], the GI50 was 0.03 µM in assay [1], 0.32 µM in assay [2], 0.18 µM in [3] and 0.01 µM in assay [4]. The Activity in [5] is given as 13.9%; in assay [6] it was 6.1%.
Turning to `C[C@@]1(O)[C@@H](CO)O[C@@H](n2cnc3c(NCc4cccs4)ncnc32)[C@@H]1O`, the GI50 in [1], in assay [2], in assay [3] and in assay [4] was greater than 250 µM each time.
With `C[C@@]1(O)[C@@H](CO)O[C@@H](n2cnc3c(NC4CCCCCC4)ncnc32)[C@@H]1O`, the GI50 in assay [1] was 106 µM; in assay [2] it was 83 µM; in assay [3], greater than 250 µM; in [4] it was 200 µM.
For `C[C@@]1(O)[C@@H](CO)O[C@@H](n2cnc3c(NC4CCCCC4)ncnc32)[C@@H]1O`, the GI50 is greater than 250 µM in [1], 50 µM in assay [2], 223 µM in assay [3] and greater than 250 µM in assay [4].
Consider `OC[C@H]1O[C@@H](n2cnc3c(NC4CCCCC4)ncnc32)[C@H](O)[C@@H]1O`, for which the GI50 in [1], in assay [2], in assay [3] and in assay [4] was greater than 250 µM in each case.
Take `OC[C@H]1O[C@@H](n2cnc3c(NC4CCCC4)ncnc32)[C@H](O)[C@@H]1O` [N6-CYCLOPENTYLADENOSINE]: the GI50 in assay [1], in [2], in assay [3] and in assay [4] was greater than 250 µM throughout.
For the compound `C[C@@]1(O)[C@@H](CO)O[C@@H](n2cnc3c(Nc4ccccc4)ncnc32)[C@@H]1O`, the GI50 in assay [1] was 137 µM; in assay [2], 98 µM; in assay [3] it was 246 µM; in assay [4] it was 207 µM.
For the compound `C[C@@]1(O)[C@@H](CO)O[C@@H](n2cnc3c(NCc4ccco4)ncnc32)[C@@H]1O`, the GI50 in [1], in [2], in [3] and in assay [4] was greater than 250 µM throughout.
Take `C[C@@]1(O)[C@@H](CO)O[C@@H](n2cnc3c(NC4CCC4)ncnc32)[C@@H]1O`: the GI50 in assay [1] is greater than 250 µM; in assay [2], 246 µM; in [3], greater than 250 µM; in assay [4], greater than 250 µM.
Regarding `C[C@@]1(O)[C@@H](CO)O[C@@H](n2cnc3c(NCc4ccccc4)ncnc32)[C@@H]1O`, the GI50 in [1], in [2], in [3] and in [4] was greater than 250 µM throughout.
By Ki is commonly meant a measure of affinity in units of concentration, obtained from inhibition or displacement. As for `OC[C@H]1O[C@@H](n2cnc3c(NCc4cccs4)ncnc32)[C@H](O)[C@@H]1O`, the GI50 stood at 53.4 µM in assay [1], 3.1 µM in assay [2], 3.3 µM in assay [3] and 51.5 µM in [4]. Besides, the Ki in assay [7] was 0.06 µM.
Regarding `C[C@@]1(O)[C@@H](CO)O[C@@H](n2cnc3c(Nc4cc[nH]n4)ncnc32)[C@@H]1O`, the 50% growth inhibitory concentration (GI50) in assay [1], in assay [2], in assay [3] and in assay [4] was greater than 250 µM each time.
On to `C[C@@]1(O)[C@@H](CO)O[C@@H](n2cnc3c(NC4CCCC4)nc(Cl)nc32)[C@@H]1O`, for which the GI50 in [1], in assay [2], in assay [3] and in assay [4] was greater than 250 µM each time.
As to `OC[C@H]1O[C@@H](n2cnc3c(NCc4ccccc4)ncnc32)[C@H](O)[C@@H]1O` [N6-BENZYLADENOSINE], the GI50 was 22.3 µM in assay [1]; 4.6 µM in [2]; 3.91 µM in [8]; 7.4 µM in assay [3]; 4.17 µM in assay [9]; 2.92 µM in assay [10]. Moreover, the concentration for 50% growth inhibition (GI50) was 61 µM in assay [4] and 2.92 µM in assay [11]. The compound also came in with a Ki in assay [7] of 0.0413 µM.
As to `C[C@@]1(O)[C@@H](CO)O[C@@H](n2cnc3c(N[C@@H]4C[C@@H]5CC[C@@H]4C5)ncnc32)[C@@H]1O` (racemic), the results for the Activity in assay [12], in assay [13] and in [14] were 10%, 65% and 28%, respectively. Moreover, the GI50 in assay [1] is 65.8 µM; in assay [2], 32.5 µM; in assay [3], 56 µM; in [4], 56 µM.
`C[C@@]1(O)[C@@H](CO)O[C@@H](n2cnc3c(N)ncnc32)[C@@H]1O`: the GI50 in assay [1] was 26.1 µM; in [2] it was 9.4 µM; in assay [3] it was 23.2 µM; in assay [4] it was 22.4 µM.
In the case of `C[C@@]1(O)[C@@H](CO)O[C@@H](n2cnc3c(NC4CC4)ncnc32)[C@@H]1O`, the GI50 is greater than 250 µM in [1], 73 µM in assay [2], greater than 250 µM in assay [3] and greater than 250 µM in assay [4].
For the compound `C[C@@]1(O)[C@@H](CO)O[C@@H](n2cnc3c(NC4CCCC4)ncnc32)[C@@H]1O`, the 50% growth inhibitory concentration (GI50) in [1] was greater than 250 µM; in assay [2], 145 µM; in assay [3], greater than 250 µM; in assay [4] it was greater than 250 µM.
For `OC[C@H]1O[C@@H](n2cnc3c(NCc4ccco4)ncnc32)[C@H](O)[C@@H]1O` [KINETIN RIBOSIDE], the GI50 was determined as 60.2 µM in [1], 3.3 µM in assay [2], 45.6 µM in assay [3] and 45.6 µM in [4]. This compound also yielded an inhibitory constant (Ki) in assay [7] of 0.022 µM.
`OC[C@H]1O[C@@H](n2cnc3c(NC4CCCC4)nc(Cl)nc32)[C@H](O)[C@@H]1O`: the GI50 in assay [1], in assay [2], in [3] and in [4] was greater than 250 µM throughout.
